From PubChem BioAssay
G6PDH CS = L. mesenteroides G6PDH inhibition counter-screen | inhibition, % at 5 µM | Purified L. mesenteroides G6PDH, diaphorase/resazurin coupled fluorescence, 45 min | 0.12% of 200,000 active | AID 1020; in the data active means inhibition above about 50%
Diaphorase inh = counter-screen for diaphorase-based assays: diaphorase inhibitors and chemical oxidizers; diaphorase resazurin-to-resorufin fluorescence, NADH, 16 min; bacterial (C. kluyveri) enzyme, not human; AID 1217; inhibition, % at 20 µM; 0.69% of 190,000 active;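 active means primary screen inhibition at 20 µM above a set limit, cut at about 50% in these data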;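 further: plate controls were DMSO with full reaction for no effect and wells lacking NADH for full effect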
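Assay system – diaphorase enzyme from Clostridium kluyveri · Amount – diaphorase 0.14 U/mL (working solution) · Times – reaction incubation of 16 min at room temperature · Controls – No-NADH positive control and DMSO neutral control · Signal – resorufin fluorescence 544/590 nm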
PMI act hi M6P = increases human PMI activity with near-saturating mannose 6-phosphate; P34949; coupled PMI enzyme assay, resazurin fluorescence, 20 min; hits give high values; 1 = untreated enzyme, 0 = substrate-free blank; activation factor at 20 µM; 0.34% of 190,000 active; AID 1216;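 active means activation factor of 2 or more at 20 µM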
Target sequence (P34949 whole entry, looked up): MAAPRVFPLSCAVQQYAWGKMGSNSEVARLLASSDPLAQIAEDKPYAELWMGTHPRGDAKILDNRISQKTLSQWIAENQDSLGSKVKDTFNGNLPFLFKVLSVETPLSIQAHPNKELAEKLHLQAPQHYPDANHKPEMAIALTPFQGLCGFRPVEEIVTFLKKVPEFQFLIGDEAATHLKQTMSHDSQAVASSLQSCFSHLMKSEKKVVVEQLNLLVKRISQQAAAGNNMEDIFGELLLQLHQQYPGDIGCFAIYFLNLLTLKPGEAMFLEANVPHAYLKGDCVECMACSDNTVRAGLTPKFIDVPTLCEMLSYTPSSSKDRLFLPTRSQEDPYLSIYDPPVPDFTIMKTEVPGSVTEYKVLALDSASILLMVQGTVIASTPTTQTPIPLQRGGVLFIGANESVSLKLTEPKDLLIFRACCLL
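Test system: human PMI in coupled enzyme assay; Input: PMI at 15 ng/mL final; Medium: HEPES buffer, pH 7.4; Schedule: 20 min incubation at room temperature; Technique: resorufin fluorescence at Ex 544/Em 590 nm; Compound: 20 µM single dose; Probe or stimulus: Near-saturating mannose-6-phosphate, 1.0 mM.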
Diaph act CS = activates diaphorase or chemically reduces, flagging diaphorase assay artifacts. Diaphorase/resazurin coupled assay, resorufin fluorescence, 16 min; hits give high values; 1 = vehicle wells, 0 = NADH-free wells. 0.005% of 190,000 active. activation factor at 20 µM;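 active means diaphorase activity raised at least twofold by the compound at 20 µM; inactive means activation factor below 2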
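Assay system: bacterial diaphorase enzyme (C. kluyveri) / Input: enzyme 0.07 U/mL final / Medium: 50 mM HEPES pH 7.4 with 4.542 mM MgCl2, 0.005% Tween 20 / Doses: single compound dose of 20 µM, 1% DMSO final / Incubation: 16 min enzyme reaction, ambient temperature / Signal: fluorescence, excitation 544 nm and emission 590 nm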
PMI act = phosphomannose isomerase (human) activation; AID 1214; 0.005% of 190,000 active; activation factor at 20 µM; P34949; purified human PMI, coupled resazurin fluorescence, 20 min; hits give high values; 1 = vehicle control, 0 substrate-free wells;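 active means activation factor of 2 or more at 20 µM, relative to plate controls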
Active calls of the source: *. Shown are actives, neighbours in structure and some others; about 1.1% of the full set was active somewhere.

SMILES | G6PDH CS | Diaphorase inh | PMI act hi M6P | Diaph act CS | PMI act
Cc1cc2c(C(C)C)c(O)c(O)c(C=O)c2c(O)c1-c1c(C)cc2c(C(C)C)c(O)c(O)c(C=O)c2c1O | 27.7 | 64.3* | 0.5 | 0.4 | 0.7
Cc1ccc(N2C(=O)NC(=O)C3(Cc4ccccc4N4CCN(c5ccccc5)CC43)C2=O)cc1 (configuration not stated) | 3.8 | 11.4 | 2.2* | 0.9 | 1.6
Cn1cc2c([N+](=O)[O-])cc([N+](=O)[O-])cc2n1 | 17.2 | 27.5 | 0.6 | 0.7 | 1
Cn1cnc([N+](=O)[O-])c1Sc1ccc([N+](=O)[O-])cc1 | -2.4 | -9.8 | 2* | 1.1 | 1.4
CCOC(=O)c1c(/N=C/C2C(=O)NC(=S)NC2=O)sc2c1CCC2 | -4.6 | 17.8 | 2.1* | 0.8 | 1.6
C=CCC1C(=O)NC(=S)NC1=O | -0.4 | 10.6 | 2* | 0.9 | 1.6
O=C(CN1CCCCC1)c1ccccc1F | -3.0 | 8.1 | 2.3* | 0.9 | 1.6
CC1=CC(=C2C(=O)NC(=S)NC2=O)C=C(C(F)(F)F)N1Cc1ccccc1 | 6.5 | -11.4 | 2* | 1.1 | 1.7
CC1=CC(=C2C(=O)NC(=S)NC2=O)C=C(C(F)(F)F)N1CCc1ccccc1 | 12.5 | 15.8 | 1.2 | 0.8 | 1.2
C=CC1CN2CCC1CC2c1[nH]c2ccccc2c1CCO (configuration not stated) | 4.5 | 6.4 | 1 | 0.9 | 1.1
C=CCN1C(=O)NC(=O)/C(=C/c2ccoc2)C1=O | 8.5 | -8.1 | 2.2* | 1.1 | 1.6
C[C@@]1(CO)[C@H](O)CC[C@@]2(C)[C@H]1CC[C@H]1C[C@@H]3C[C@@]12CC[C@]3(O)CO | 53.5* | 2.2 | 1.1 | 1 | 1.1
C=CCN1C(=O)NC(=O)/C(=C/c2cccn2C)C1=O | 6.6 | 16.7 | 1 | 0.8 | 1
CCN(CC)C(=O)c1ccc(NC(=O)Nc2ccccc2F)cc1 | 2.1 | 20.0 | 0.9 | 0.8 | 0.9
Cc1c(C(=O)C(=O)N2CCC3(CC2)OCCO3)c2ccccc2n1C | 3.3 | -0.5 | 0.9 | 1 | 0.9
O=[N+]([O-])c1cccc(C2N3CCCN23)c1 (configuration not stated) | 2.6 | 3.7 | 1 | 1 | 0.9
Cc1cccc(-n2c(-c3ccccc3)nc3ccccc3c2=O)n1 | 8.1 | 9.7 | 1 | 0.9 | 0.9
O=c1[nH]c(=S)n(C2CC2)c(O)c1/C=N/Nc1cccc2ccccc12 | -22.9 | 41.4 | 1.2 | 0.6 | 1.3
O=C(CN1CCCCC1)c1cccc(Br)c1 | -6.1 | 12.8 | 1.4 | 0.9 | 1.5
COc1ccc(/C=N/N=C(/N)N[N+](=O)[O-])c(OC)c1 | 1.1 | 23.4 | 1 | 0.8 | 1
COc1cccc(C2(O)CCN(CC(=O)Nc3nc(C)cs3)CC2)c1 | 8.5 | -3.2 | 1 | 1 | 1.1
N/C(=N\N=C/c1ccc(-c2ccc(O)c(C(=O)O)c2)o1)N[N+](=O)[O-] | 3.2 | 56.7* | 0.6 | 0.4 | 0.7
Cc1ccc2c(c1)CC1(CN2C)C(=O)NC(=O)N(CCc2ccccc2)C1=O (configuration not stated) | 7.0 | 6.3 | 2.1* | 0.9 | 1.8
N#Cc1c(/N=C/c2ccc(O)cc2O)sc2c1C1CCN2CC1 | -19.2 | 19.9 | 0.9 | 0.8 | 0.8
O=C1NC(=O)C2(Cc3ccccc3N3CCCC32)C(=O)N1c1cccc(Cl)c1 (configuration not stated) | 4.5 | 4.2 | 1.6 | 1 | 1.6
SMILES | G6PDH CS | Diaphorase inh | PMI act hi M6P | Diaph act CS | PMI act
Cn1ncnc2c(=O)n(C)c(=O)nc1-2 | 72.1* | 55.7* | 0.4 | 0.4 | 0.3
CCOC(=O)C(NC(C)=O)C(OC(C)=O)c1cccc(N(CCCl)CCCl)c1 (configuration not stated) | 2.6 | 5.0 | 2* | 0.9 | 1.6
O=C1NC(=O)N(c2cccc(Br)c2)C(=O)/C1=C/c1ccsc1 | 12.2 | 11.5 | 1.7 | 0.9 | 1.7
COc1cc(CC2(CCc3ccncc3)C(=O)NC(=O)NC2=O)cc(OC)c1OC | 6.5 | 15.1 | 0.9 | 0.8 | 0.9
O=C(O)c1cccc2c1NC(c1cccc([N+](=O)[O-])c1)C1CC(Sc3ccccc3[N+](=O)[O-])C(Cl)C21 (configuration not stated) | 14.4 | 94.4* | 1.7 | 0.1 | 1.3
CCCCCc1nc2ccccc2c(=O)n1-c1ccccc1[N+](=O)[O-] | 8.1 | 24.9 | 0.9 | 0.8 | 0.9
O=c1[nH]c(=S)n(C2CC2)c(O)c1/C=N/Nc1ccccc1 | -14.1 | 14.7 | 2* | 0.9 | 1.6
COc1ccc(S(=O)(=O)N2CC3CC(C2)c2cccc(=O)n2C3)cc1 (configuration not stated) | 3.4 | 2.9 | 1.1 | 1 | 1
COc1cc2c(cc1OC)-c1c(OC)c(OC)c(OC)c3ccnc(c13)C2=O | 18.9 | 54.6* | 0.5 | 0.5 | 0.8
O=P(O)(Oc1ccccc1)OC(c1ccccc1)C(F)(F)C(F)(F)F (configuration not stated) | 1.5 | 7.6 | 1.1 | 0.9 | 1.2
O=C(CN1CCCCC1)c1ccccc1Cl | 1.1 | -1.3 | 2* | 1 | 1.7
COc1ccc(NC(=S)NC(NC(=O)CF)C(Cl)(Cl)Cl)cc1[N+](=O)[O-] (configuration not stated) | 2.7 | 13.0 | 0.9 | 0.9 | 1
O=C(O)c1ccc2c(c1)C1C(Cl)C(Sc3ccccc3[N+](=O)[O-])CC1C(c1cccc([N+](=O)[O-])c1)N2 (configuration not stated) | 8.9 | 66.0* | 1.3 | 0.3 | 1.3
CC(=O)c1ccc(OC(C)C)c(Cc2c(O)[nH]c(=S)[nH]c2=O)c1 | 12.7 | 1.6 | 2.1* | 1 | 1.5
Cc1nc2ccccc2c(=O)n1-c1ccc(Cl)cc1[N+](=O)[O-] | 8.3 | 76.7* | 1 | 0.2 | 1
CC(C)Oc1ccc(Cc2c(O)[nH]c(=O)[nH]c2=O)cc1 | 15.1 | 9.6 | 1 | 0.9 | 1
CN1CCN(c2c(C#N)c(C(F)(F)F)nn2C)CC1 | 1.3 | -14.2 | 1.1 | 1.1 | 1.1
CN(C)c1ccc(C=C2C(=O)NC(=S)NC2=O)cc1[N+](=O)[O-] | 10.4 | 14.0 | 2.1* | 0.9 | 1.5
CCC(C)n1c(O)c(/C=N/Nc2ccccc2)c(=O)[nH]c1=S (configuration not stated) | -0.1 | 11.3 | 2.7* | 0.9 | 1.7
O=C(NC1(C(F)(F)F)Oc2ccc(Cl)cc2O1)N1CCC2(CC1)OCCO2 (configuration not stated) | 43.6 | 52.1* | 0.3 | 0.5 | 0.2
CCOc1ccc(N2C(=O)/C(=C\c3cccs3)C(=O)NC2=S)cc1 | 4.2 | 22.2 | 2.2* | 0.8 | 1.6
